Measured values taken from PMC10333676 (Redox Biology, 2023).

Columns and labels:
[1] = molecular target: T1, Mutant Magnetospirillum gryphiswaldense cereblon isoform 4 (MsCI4^WW/FF) (Magnetospirillum gryphiswaldense, UniProt A4TVL0, W36F/W59F); experiment: FRET-based competitive binding assay
T1 sequence (A4TVL0 1-124 W36F/W59F): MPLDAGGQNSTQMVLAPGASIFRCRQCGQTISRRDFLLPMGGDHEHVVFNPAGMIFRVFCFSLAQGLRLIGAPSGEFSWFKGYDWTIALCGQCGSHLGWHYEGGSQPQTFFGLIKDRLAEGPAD
Outline: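 Competitive FRET binding used mutant cereblon isoform 4 (MsCI4WW/FF) with the reporter ligand MANT-uracil. Buffer was 20 mM Tris pH 7.5, 150 mM NaCl, 5 mM 2-mercaptoethanol, final DMSO ≤0.02%. Tryptophan was read at ex 295/em 350 nm and FRET emission at 440 nm. Ligands were titrated to reduce the FRET signal, with MANT-uracil autofluorescence as blank and thalidomide as positive control; triplicates.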

KEAP1 [2] = molecular target: KEAP1 (Homo sapiens, UniProt Q14145); experiment: KEAP1 degradation in HepG2 cells by western blotting; format: cell-based; conditions: for reduction of KEAP1 level: HepG2, 1 μM, 6 h
Outline: (§1)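 CRBN-knockdown HepG2 clones were made with pGIPZ lentiviral shRNA (virus from transfected HEK293T, with 5 μg/mL polybrene) and GFP-FACS sorting. Lysates were western blotted and densitometry came from three independent experiments.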

[3] = molecular target: T1, Mutant Magnetospirillum gryphiswaldense cereblon isoform 4 (MsCI4^WW/FF); conditions: read-out: published Kd of MANT-uracil to MsCI4^WW/FF; cited from earlier work
KEAP1 [4] = molecular target: T2, KEAP1 (Mus musculus, UniProt Q9Z2X8); experiment: KEAP1 degradation in AML12 cells by western blotting; format: cell-based
Outline: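 AML12 cells got test compound for 24 h over a concentration series (DC50/Dmax) or 100 nM over a time course (DT50). Co-treatments: MG132 5 μM with 100 or 300 nM for 4 h; CQ 20 μM for 18 h, then 100 or 300 nM for 6 h; pomalidomide or TD-165 1 μM for 3 h, then 100 nM for 6 h. KEAP1 was read by western blot (RIPA, SDS-PAGE, PVDF, ECL) with densitometry from three independent experiments.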

KEAP1 [5] = molecular target: T2, KEAP1; experiment: KEAP1 degradation in primary mouse hepatocytes by western blotting; format: cell-based; conditions: 1 to 1000 nM, 24 h
Outline: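 Primary hepatocytes from male C57BL6/N mice were collagenase-perfused and plated in medium 199 with 10% FBS, 10 nM dexamethasone and 23 mM HEPES. […] KEAP1 was read by western blot. DC50 and Dmax came from densitometry of three independent experiments.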

NRF2 [6] = experiment: Nuclear translocation of NRF2 in AML12 cells; format: cell-based, mouse
Outline: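 Nuclear fractionation: AML12 cells got test compound 300 nM for indicated times. Cells were pelleted (4000 G, 4 °C), extracted in nuclear buffer, frozen, then spun at 15,000 G for 20 min. Fractions were BCA-quantified and western blotted (GAPDH cytosolic, Lamin B nuclear loading controls), with densitometry from three independent experiments. Immunofluorescence: 100 or 300 nM for 3 h, 4% PFA, 0.1% Triton X-100, NRF2 stain, DAPI, confocal imaging.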

NRF2 [7] = experiment: Nuclear translocation of NRF2 in HepG2 cells; format: cell-based, human
[8] = test system: HMOX1, NQO1, GCLC and GCLM (the target genes of NRF2); experiment: NRF2 target gene expression by qRT-PCR in AML12 cells; format: cell-based, mouse; conditions: AML12, 100 nM
Outline: (§2)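 Cells got test compound 100 nM for indicated times. RNA was extracted with TRIzol, reverse-transcribed, and HMOX1, NQO1, GCLC and GCLM were quantified by qRT-PCR. Values were normalized to GAPDH and expressed as relative levels by ΔΔCt.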

[9] = test system: HMOX1, NQO1, GCLC and GCLM (the target genes of NRF2); experiment: NRF2 target gene expression by qRT-PCR in HepG2 cells; format: cell-based, human; conditions: HepG2, 100 nM
Outline: as §2

AML12 cells [10] = experiment: APAP-induced loss of cell viability; format: cell-based, mouse; conditions: AML12, APAP 15 mM, 24 h, MTT
AML12 cells [11] = experiment: APAP-induced ROS generation; format: cell-based, mouse; conditions: AML12, APAP 5 mM, 4 h, 300 nM of SD2267
Outline: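 AML12 mouse hepatocytes (DMEM/F-12, 10% FBS, ITS-pyruvate, dexamethasone 40 ng/mL) were seeded and exposed the next day to 5 mM APAP with or without test compound. After 4 h, cells were loaded with 50 μM DCF-DA in serum-free medium for 30 min at 37 °C and washed. Fluorescence was read at ex488/em525.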

AML12 cells [12] = experiment: APAP-induced mitochondrial ROS; format: cell-based, mouse; conditions: AML12, APAP 5 mM, 8 h
Outline: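 AML12 cells were exposed to 5 mM APAP with or without test compound for 8 h. They were then stained with 5 μM MitoSOX Red (mitochondrial ROS, red fluorescence) or 0.25 μg/mL JC-1 (green monomer fluorescence, rising as membrane potential falls). Intensities were read by flow cytometry; means ± SEMs, n = 3 per group.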

[13] = test system: primary mouse hepatocytes; experiment: APAP-induced ROS generation; format: cell-based; conditions: 100 nM 6 h before APAP 20 mM
Outline: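 Primary hepatocytes came from 8–10-week male C57BL6/N mice by collagenase perfusion and were cultured in medium 199 with 10% FBS, 10 nM dexamethasone and 23 mM HEPES. The next day cells got test compound 100 nM for 6 h, then 50 μM DCF-DA (serum-free, 30 min, 37 °C), a wash and 20 mM APAP. Fluorescence (ex488/em525) was read every 20 min for 10 h; n = 4 per group.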

[14] = In vivo pharmacokinetics in ICR mice; parameters: species or system mouse; conditions: for AUC / AUC(0-t) / Cmax / MRT / half-life: male, ICR, mouse, plasma
Outline: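 Male ICR mice (7–8 weeks, 30–35 g) received test compound at 3 mg/kg IP or PO. Plasma concentration–time profiles were measured and PK parameters were derived by non-compartmental analysis.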

C57BL/6 N male mice = experiment: Acetaminophen; format: in vivo, mouse
CRBN = CRBN (Homo sapiens, UniProt Q96SW2); experiment: CRBN protein level in HepG2 cells by western blotting; format: cell-based; conditions: HepG2, 100 or 300 nM, 24 h
Outline: as §1

[15] = SD2267 3 mg/kg IP 2 h after APAP 250 mg/kg IP, 6 h

Sequence of KEAP1 (Homo sapiens, UniProt Q14145) (Q14145 whole entry): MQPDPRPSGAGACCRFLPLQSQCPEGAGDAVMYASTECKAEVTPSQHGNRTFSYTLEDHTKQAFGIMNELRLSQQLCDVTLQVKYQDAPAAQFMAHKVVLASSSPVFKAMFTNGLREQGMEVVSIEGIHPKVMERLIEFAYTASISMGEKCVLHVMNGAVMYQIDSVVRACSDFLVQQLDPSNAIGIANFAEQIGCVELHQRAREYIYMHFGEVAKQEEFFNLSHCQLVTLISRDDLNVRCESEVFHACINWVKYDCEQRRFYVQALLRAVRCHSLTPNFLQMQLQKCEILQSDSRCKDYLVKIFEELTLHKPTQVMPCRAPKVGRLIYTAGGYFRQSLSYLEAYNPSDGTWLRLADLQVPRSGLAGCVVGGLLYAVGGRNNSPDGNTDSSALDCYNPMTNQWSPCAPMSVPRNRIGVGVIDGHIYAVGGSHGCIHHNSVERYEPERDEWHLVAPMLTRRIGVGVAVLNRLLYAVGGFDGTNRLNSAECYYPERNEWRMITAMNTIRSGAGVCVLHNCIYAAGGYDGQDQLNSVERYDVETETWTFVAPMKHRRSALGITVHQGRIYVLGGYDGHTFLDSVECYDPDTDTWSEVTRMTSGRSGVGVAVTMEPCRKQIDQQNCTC
T2 sequence (Q9Z2X8 whole entry): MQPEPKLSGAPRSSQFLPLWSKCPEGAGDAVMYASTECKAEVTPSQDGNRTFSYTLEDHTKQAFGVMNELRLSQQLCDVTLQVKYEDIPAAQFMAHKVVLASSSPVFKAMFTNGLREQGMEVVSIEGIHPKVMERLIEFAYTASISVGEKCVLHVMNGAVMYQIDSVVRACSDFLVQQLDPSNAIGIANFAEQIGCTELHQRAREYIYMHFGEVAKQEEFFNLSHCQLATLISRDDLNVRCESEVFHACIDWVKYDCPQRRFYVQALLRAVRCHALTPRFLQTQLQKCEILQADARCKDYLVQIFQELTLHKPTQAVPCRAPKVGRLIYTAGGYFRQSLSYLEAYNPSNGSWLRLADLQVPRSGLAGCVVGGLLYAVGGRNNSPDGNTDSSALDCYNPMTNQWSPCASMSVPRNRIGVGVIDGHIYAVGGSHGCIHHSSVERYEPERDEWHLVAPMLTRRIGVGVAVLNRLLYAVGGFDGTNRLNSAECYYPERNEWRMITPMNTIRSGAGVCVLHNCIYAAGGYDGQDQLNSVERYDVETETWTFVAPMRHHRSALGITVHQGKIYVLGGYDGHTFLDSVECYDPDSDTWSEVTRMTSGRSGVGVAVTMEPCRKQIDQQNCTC
Sequence of CRBN (Q96SW2 whole entry): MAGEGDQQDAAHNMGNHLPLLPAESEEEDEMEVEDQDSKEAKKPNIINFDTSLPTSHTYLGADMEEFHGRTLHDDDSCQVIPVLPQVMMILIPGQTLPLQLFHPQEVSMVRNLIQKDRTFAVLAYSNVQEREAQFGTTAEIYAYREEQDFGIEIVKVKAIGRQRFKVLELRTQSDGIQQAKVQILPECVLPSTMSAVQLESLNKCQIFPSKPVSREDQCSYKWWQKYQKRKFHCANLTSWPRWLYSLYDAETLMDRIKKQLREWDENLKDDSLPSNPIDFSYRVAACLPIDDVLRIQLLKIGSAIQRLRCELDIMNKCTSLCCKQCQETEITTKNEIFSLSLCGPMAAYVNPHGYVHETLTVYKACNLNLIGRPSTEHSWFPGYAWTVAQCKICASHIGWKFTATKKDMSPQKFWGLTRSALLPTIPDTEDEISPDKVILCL

Cc1ccc(C(CC(=O)O)c2cc(OCCCCNc3cccc4c3C(=O)N(C3CCC(=O)NC3=O)C4=O)c3c(c2)nnn3C)cc1CN1C[C@@H](C)Oc2ccccc2S1(=O)=O (stereo partly drawn) [SD2269]
Ki [1]: 64.8 ± 13.2 nM
reduction of KEAP1 level (KEAP1 [2]): no effect

Cc1ccc(C(CC(=O)O)c2cc(OCCCCCCCCNc3ccc4c(c3)C(=O)N(C3CCC(=O)NC3=O)C4=O)c3c(c2)nnn3C)cc1CN1C[C@@H](C)Oc2ccccc2S1(=O)=O (stereo partly drawn) [SD2268]
Ki [1]: 8150 ± 5710 nM
reduction of KEAP1 level (KEAP1 [2]): 7%

CNc1ccccc1C(=O)NCCn1ccc(=O)[nH]c1=O [MANT-uracil, 1-(N-2-MANT-imidoethyl)-uracil]
Kd [3]: 3300 nM

Cc1ccc(C(CC(=O)O)c2cc(OCCCCCCCCNc3cccc4c3C(=O)N(C3CCC(=O)NC3=O)C4=O)c3c(c2)nnn3C)cc1CN1C[C@@H](C)Oc2ccccc2S1(=O)=O (stereo partly drawn) [SD2267]
Ki [1]: 57.7 ± 17.5 nM
Half-life (DT50) of KEAP1 (KEAP1 [2]; HepG2, 100 nM): 2.6 h
reduction of KEAP1 level (KEAP1 [2]): 64%
Dmax at 0.3 µM (KEAP1 [2]; HepG2, read-out: maximum degradation efficacy (Dmax)): 82.3%
DC50 (KEAP1 [2]; read-out: half-maximal degradation concentration (DC50), HepG2, 24 h, 1 to 1000 nM): 8.1 nM
KEAP1 levels in CRBN knockdown cells (KEAP1 [2]; shCRBN #10 HepG2, 100 or 300 nM, 24 h): not affected
KEAP1 degradation in control cells (KEAP1 [2]; shCon HepG2, 100 or 300 nM, 24 h): effectively degraded KEAP1
Half-life (DT50) of KEAP1 (KEAP1 [4]; AML12, 100 nM): 2.2 h
KEAP1 degradation under autophagy inhibition by chloroquine (KEAP1 [4]; AML12, CQ 20 μM 18 h prior to SD2267 100 or 300 nM 6 h): did not abolish
KEAP1 degradation in the presence of pomalidomide or TD-165 (KEAP1 [4]; AML12, POM 1 μM or TD-165 1 μM 3 h prior to SD2267 100 nM 6 h): attenuated
KEAP1 degradation in the presence of MG132 (KEAP1 [4]; AML12, SD2267 100 or 300 nM, MG132 5 μM, 4 h): could not degrade KEAP1
Dmax at 0.3 µM (KEAP1 [4]; AML12, read-out: maximum degradation efficacy (Dmax)): 76.5%
DC50 (KEAP1 [4]; read-out: half-maximal degradation concentration (DC50), AML12, 24 h, 1 to 1000 nM): 16.8 nM
KEAP1 degradation (KEAP1 [5]): dose-dependently degraded
Nuclear NRF2 (nuclear fractionation, western blotting) (NRF2 [6]; AML12, 300 nM, within 3 h): significantly upregulated
amount and nuclear localization of NRF2 (immunofluorescence, confocal microscopy) (NRF2 [6]; AML12, 100 or 300 nM, 3 h): increased
Nuclear NRF2 (nuclear fractionation, western blotting) (NRF2 [7]; HepG2, 100 nM, within 3 h): significantly upregulated
amount and nuclear localization of NRF2 (immunofluorescence, confocal microscopy) (NRF2 [7]; HepG2, 100 or 300 nM, 3 h): increased
mRNA expression levels of HMOX1, NQO1, GCLC and GCLM [8]: significantly increased
mRNA expression levels of NRF2 target genes [9]: significantly increased
cell viability decreased by APAP (AML12 cells [10]): significantly recovered
APAP-induced increase of DCF-DA fluorescence intensity (AML12 cells [11]): significantly attenuated
APAP-induced increment of JC-1 green fluorescence intensity (AML12 cells [12]): significantly reduced
MitoSOX Red fluorescence intensity versus APAP only (AML12 cells [12]): significantly lower
APAP-induced ROS generation [13]: significantly reduced
Tmax ([14]; PO, 3 mg/kg, mice, n = 3, median with range): 80 [60–120] min
AUC ([14]; ip, 3 mg/kg): 7800 ng·h/mL
AUC(0-t) ([14]; ip, 3 mg/kg): 7720 ng·h/mL
Cmax ([14]; ip, 3 mg/kg): 1970 ± 870 ng/mL
MRT ([14]; ip, 3 mg/kg): 4.83 h
half-life ([14]; ip, 3 mg/kg): 3.67 ± 0.283 h
AUC ([14]; po, 3 mg/kg): 597 ng·h/mL
AUC(0-t) ([14]; po, 3 mg/kg): 497 ng·h/mL
Cmax ([14]; po, 3 mg/kg): 172 ± 116 ng/mL
MRT ([14]; po, 3 mg/kg): 12.1 h
half-life ([14]; po, 3 mg/kg): 12.3 ± 1.7 h
oral bioavailability ([14]; oral parameters much lower than those of IP): low oral bioavailability
KEAP1 protein level in the liver compared to APAP (C57BL/6 N male mice; 1 mg/kg IP, western blotting, p = 0.08): a trend towards a decrease
increase of liver protein level of NRF2 and HO-1 versus APAP-only group (C57BL/6 N male mice; 3 mg/kg IP): significantly greater
phosphorylation of JNK induced by APAP in liver (C57BL/6 N male mice; 3 mg/kg IP): significantly reduced
hepatic necrosis (HE staining) (C57BL/6 N male mice; 3 mg/kg, 2 h post-treatment after APAP 250 mg/kg): significantly reduced
liver GSH to GSSG ratio decreased by APAP (C57BL/6 N male mice; 1 or 3 mg/kg IP): significantly and dose-dependently recovered
number of TUNEL-positive cells (C57BL/6 N male mice; APAP + 3 mg/kg of SD2267, 369 in APAP-treated mice, HPF x400): 123 cells per HPF
decrease of APAP-induced serum ALT increase (C57BL/6 N male mice; [15]): ~1.9 fold
decrease of APAP-induced serum AST increase (C57BL/6 N male mice; [15]): ~2.2 fold
CRBN degradation (CRBN): not degraded
